Key:
Format in all cases: functional
U-251 [1] = test: Growth inhibition of human U251 cells at 10 uM after 48 hrs by sulforhodamine B assay; conditions: U-251, 48 h, values are per cent of control
[2] = Growth inhibition of human LOXIMVI cells at 10 uM after 48 hrs by sulforhodamine B assay; conditions: LOX IMVI, values are per cent of control
Malme-3M = test: Growth inhibition of human MALME-3M cells at 10 uM after 48 hrs by sulforhodamine B assay; conditions: values are per cent of control
[3] = Growth inhibition of human UACC257 cells at 10 uM after 48 hrs by sulforhodamine B assay; conditions: UACC-257, 48 h, values are per cent of control
[4] = Growth inhibition of human OVCAR3 cells at 10 uM after 48 hrs by sulforhodamine B assay; conditions: OVCAR-3, 48 h, values are per cent of control
[5] = Growth inhibition of human OVCAR5 cells at 10 uM after 48 hrs by sulforhodamine B assay; conditions: OVCAR-5, 48 h, values are per cent of control
[6] = Growth inhibition of human OVCAR8 cells at 10 uM after 48 hrs by sulforhodamine B assay; conditions: OVCAR-8, 48 h, values are per cent of control
A498 = test: Growth inhibition of human A498 cells at 10 uM after 48 hrs by sulforhodamine B assay; conditions: A498, 48 h, values are per cent of control
[7] = Growth inhibition of human UO31 cells at 10 uM after 48 hrs by sulforhodamine B assay; conditions: UO-31, 48 h, values are per cent of control
[8] = Growth inhibition of human PC3 cells at 10 uM after 48 hrs by sulforhodamine B assay; conditions: PC-3, 48 h, values are per cent of control
MCF7 [9] = test: Growth inhibition of human MCF7 cells at 10 uM after 48 hrs by sulforhodamine B assay; conditions: MCF7, 48 h, values are per cent of control
[10] = Growth inhibition of human Hs 578T cells at 10 uM after 48 hrs by sulforhodamine B assay; conditions: values are per cent of control
CCRF-CEM [11] = test: Growth inhibition of human CCRF-CEM cells after 48 hrs by sulforhodamine B assay
In short: (§1)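 Five-dose testing against a 60-line human tumor cell panel. GI50 is the drug concentration giving a 50% reduction in net protein increase relative to untreated control cells.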

[12] = Growth inhibition of human HL-60(TB) cells after 48 hrs by sulforhodamine B assay; conditions: HL-60, 48 h
In short: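 Five-dose study across the 60-cell human tumour panel. GI50 is the drug concentration giving a 50% reduction in net protein increase relative to control cells.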

[13] = Growth inhibition of human MOLT4 cells after 48 hrs by sulforhodamine B assay; conditions: MOLT-4, 48 h
In short: (§2)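 Five-dose concentration series run across a panel of 60 human tumour cell lines. GI50 is taken as the drug concentration giving a 50% reduction in net protein increase relative to untreated control cells.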

[14] = Growth inhibition of human HOP62 cells after 48 hrs by sulforhodamine B assay; conditions: HOP-62, 48 h; in short: as §1
[15] = Growth inhibition of human HOP92 cells after 48 hrs by sulforhodamine B assay; conditions: HOP-92, 48 h; in short: as §1
NCI-H23 [16] = test: Growth inhibition of human NCI-H23 cells after 48 hrs by sulforhodamine B assay; conditions: NCI-H23, 48 h; in short: as §2
NCI-H522 = test: Growth inhibition of human NCI-H522 cells after 48 hrs by sulforhodamine B assay; conditions: NCI-H522, 48 h; in short: as §2
[17] = Growth inhibition of human HCC2998 cells after 48 hrs by sulforhodamine B assay; conditions: HCC 2998, 48 h; in short: as §1
[18] = Growth inhibition of human HCT116 cells after 48 hrs by sulforhodamine B assay; conditions: HCT-116, 48 h; in short: as §1
[19] = Growth inhibition of human HCT15 cells after 48 hrs by sulforhodamine B assay; conditions: HCT-15, 48 h; in short: as §1
KM12 = test: Growth inhibition of human KM12 cells after 48 hrs by sulforhodamine B assay; conditions: KM12, 48 h; in short: as §1
[20] = Growth inhibition of human SF268 cells after 48 hrs by sulforhodamine B assay; conditions: SF-268, 48 h; in short: as §2
[21] = Growth inhibition of human SF295 cells after 48 hrs by sulforhodamine B assay; conditions: SF-295, 48 h; in short: as §2
U-251 [22] = test: Growth inhibition of human U251 cells after 48 hrs by sulforhodamine B assay; conditions: U-251, 48 h; in short: as §2
[23] = Growth inhibition of human IGROV1 cells after 48 hrs by sulforhodamine B assay; conditions: IGROV-1, 48 h; in short: as §1
[24] = Growth inhibition of human OVCAR3 cells after 48 hrs by sulforhodamine B assay; conditions: OVCAR-3, 48 h; in short: as §2
786-0 = test: Growth inhibition of human 786-0 cells after 48 hrs by sulforhodamine B assay; conditions: 786-0, 48 h; in short: as §1
CCRF-CEM [25] = test: Growth inhibition of human CCRF-CEM cells at 10 uM after 48 hrs by sulforhodamine B assay; conditions: values are per cent of control
[26] = Growth inhibition of human HL-60(TB) cells at 10 uM after 48 hrs by sulforhodamine B assay; conditions: HL-60, 48 h, values are per cent of control
[27] = Growth inhibition of human MOLT4 cells at 10 uM after 48 hrs by sulforhodamine B assay; conditions: MOLT-4, 48 h, values are per cent of control
[28] = Growth inhibition of human RPMI8226 cells at 10 uM after 48 hrs by sulforhodamine B assay; conditions: RPMI-8226, 48 h, values are per cent of control
[29] = Growth inhibition of human HOP92 cells at 10 uM after 48 hrs by sulforhodamine B assay; conditions: HOP-92, 48 h, values are per cent of control
NCI-H23 [30] = test: Growth inhibition of human NCI-H23 cells at 10 uM after 48 hrs by sulforhodamine B assay; conditions: NCI-H23, 48 h, values are per cent of control
[31] = Growth inhibition of human SF295 cells at 10 uM after 48 hrs by sulforhodamine B assay; conditions: SF-295, 48 h, values are per cent of control
[32] = Growth inhibition of human UO31 cells after 48 hrs by sulforhodamine B assay; conditions: UO-31, 48 h
In short: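 Five-dose testing across the 60-line human tumour cell panel. GI50 is the drug concentration that gives a 50% reduction in net protein increase relative to control cells.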

[33] = Growth inhibition of human PC3 cells after 48 hrs by sulforhodamine B assay; conditions: PC-3, 48 h; in short: as §2
[34] = Growth inhibition of human DU145 cells after 48 hrs by sulforhodamine B assay; conditions: DU-145, 48 h; in short: as §1
MCF7 [35] = test: Growth inhibition of human MCF7 cells after 48 hrs by sulforhodamine B assay; conditions: MCF7, 48 h; in short: as §1
MDA-MB-231 = test: Growth inhibition of human MDA-MB-231 cells after 48 hrs by sulforhodamine B assay; conditions: MDA-MB-231, 48 h; in short: as §1
MDA-MB-468 = test: Growth inhibition of human MDA-MB-468 cells after 48 hrs by sulforhodamine B assay; conditions: MDA-MB-468, 48 h; in short: as §1
[36] = Growth inhibition of human OVCAR4 cells after 48 hrs by sulforhodamine B assay; conditions: OVCAR-4, 48 h; in short: as §2

COc1ccc(/C=C(\C#N)c2ccc3c(c2)OCO3)cc1
growth, % of control at 10 µM (U-251 [1]): 16.5%
growth, % of control at 10 µM [2]: 33.3%
growth, % of control at 10 µM (Malme-3M): 24.3%
growth, % of control at 10 µM [3]: 23%
growth, % of control at 10 µM [4]: 4.9%
growth, % of control at 10 µM [5]: 49.6%
growth, % of control at 10 µM [6]: 26.7%
growth, % of control at 10 µM (A498): -6.2%
growth, % of control at 10 µM [7]: 28%
growth, % of control at 10 µM [8]: 21.2%
growth, % of control at 10 µM (MCF7 [9]): 20.7%
growth, % of control at 10 µM [10]: 27.2%
GI50 (CCRF-CEM [11]): 250 nM
GI50 [12]: 240 nM
GI50 [13]: 450 nM
GI50 [14]: 300 nM
GI50 [15]: 4.22 µM
GI50 (NCI-H23 [16]): 0.86 µM
GI50 (NCI-H522): 40 nM
GI50 [17]: 5.26 µM
GI50 [18]: 220 nM
GI50 [19]: 70 nM
GI50 (KM12): 70 nM
GI50 [20]: 0.73 µM
GI50 [21]: 200 nM
GI50 (U-251 [22]): 430 nM
GI50 [23]: 3.6 µM
GI50 [24]: 270 nM
GI50 (786-0): 18.9 µM
growth, % of control at 10 µM (CCRF-CEM [25]): 21.6%
growth, % of control at 10 µM [26]: 0.1%
growth, % of control at 10 µM [27]: 19.5%
growth, % of control at 10 µM [28]: 18.9%
growth, % of control at 10 µM [29]: 40.4%
growth, % of control at 10 µM (NCI-H23 [30]): 43.2%
growth, % of control at 10 µM [31]: 11.2%
GI50 [32]: 0.58 µM
GI50 [33]: 320 nM
GI50 [34]: 590 nM
GI50 (MCF7 [35]): 80 nM
GI50 (MDA-MB-231): 2110 nM
GI50 (MDA-MB-468): 280 nM

COc1ccc(/C=C(\C#N)c2ccc3c(c2)OCO3)c(OC)c1
growth, % of control at 10 µM (U-251 [1]): 29.2%
growth, % of control at 10 µM [2]: 41%
growth, % of control at 10 µM (Malme-3M): 49.3%
growth, % of control at 10 µM [3]: 44.7%
growth, % of control at 10 µM [4]: 15.3%
growth, % of control at 10 µM [5]: 81.6%
growth, % of control at 10 µM [6]: 63.1%
growth, % of control at 10 µM (A498): 26.5%
growth, % of control at 10 µM [7]: 46.7%
growth, % of control at 10 µM [8]: 47%
growth, % of control at 10 µM [10]: 43.8%
GI50 (CCRF-CEM [11]): 1560 nM
GI50 [12]: 1490 nM
GI50 [13]: 2810 nM
GI50 [14]: 3300 nM
GI50 [15]: 7.42 µM
GI50 (NCI-H23 [16]): 6.33 µM
GI50 (NCI-H522): 2580 nM
GI50 [17]: 11.9 µM
GI50 [18]: 2680 nM
GI50 [19]: 870 nM
GI50 (KM12): 2250 nM
GI50 [20]: 9.36 µM
GI50 [21]: 1750 nM
GI50 [23]: 8.8 µM
GI50 [24]: 3100 nM
GI50 [36]: 1650 nM
GI50 (786-0): 4.93 µM
growth, % of control at 10 µM (CCRF-CEM [25]): 27%
growth, % of control at 10 µM [26]: 7.1%
growth, % of control at 10 µM [27]: 22.7%
growth, % of control at 10 µM [28]: 58.1%
growth, % of control at 10 µM (NCI-H23 [30]): 59.1%
growth, % of control at 10 µM [31]: 27.1%
GI50 [32]: 6.66 µM
GI50 [33]: 3030 nM
GI50 [34]: 3620 nM
GI50 (MCF7 [35]): 850 nM
GI50 (MDA-MB-231): 3360 nM
GI50 (MDA-MB-468): 690 nM
